According to ChEMBL document CHEMBL1121384, “Synthesis and psychoanaleptic properties of new compounds structurally related to diphenhydramine” (J Med Chem, 1980):
Where a name gives a salt, the structure may show the parent alone.

Experiments:
[1] = Ratio of LD50/ED50; format: ADME
Mus musculus [2] = assay: Toxicity administered perorally was measured in mice; format: organism-based; conditions: in vivo, po
Procedure, shortened: (§1)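 Male Swiss mice (18-20 g) were given compound orally in 0.5% carboxymethylcellulose, in groups of four at 200, 400, 800 and 1600 mg/kg. LD50 was taken from mortality; vehicle controls were included.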

Mus musculus [3] = assay: Increase of exploratory behavior of mice by administering compound perorally; format: functional
Procedure, shortened: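 Male Swiss mice (18-20 g) were dosed orally in 0.5% carboxymethylcellulose and placed singly in photobeam boxes with two crossed beams. Beam breaks were counted over the first 5 min. ED50 is the dose raising counts by 50% over vehicle controls, fitted by least squares from four groups of 10 mice on doses spaced by ratio 2.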

Mus musculus [4] = assay: Toxicity was measured as Lethal Dose 50 by administering to mice perorally; format: organism-based; conditions: in vivo, po; procedure, shortened: as §1
Rattus norvegicus [5] = species on record: Rattus norvegicus; assay: Anorexic activity was measured as the dose required to lower by 50% the consumption of control group in rat; No activity at this dose; format: functional
Procedure, shortened: (§2)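 Male Wistar rats (100-120 g) given chocolate milk to drink for 6 h once a week over 6 weeks. In the last 4 weeks, compounds in 0.5% aqueous carboxymethylcellulose were given orally before each session in a Latin square design. ED50 is the dose cutting consumption by 50% vs vehicle controls, fitted by least squares from three groups (24 rats) on doses spaced by ratio 2.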

Canis familiaris [6] = assay: Sympathomimetic action was evaluated from the increase of the femoral arterial blood pressure and of the cardiac uM/kg changes were < 10%; format: functional, Canis lupus familiaris
Procedure, shortened: (§3)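 Mongrel dogs of both sexes were given compound intravenously in 0.5% carboxymethylcellulose. Hypertension and tachycardia were recorded. Values are doses in μmol/kg.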

Mus musculus [7] = assay: Narcosis antagonism was measured as the dose required to lower by 50% the duration of narcosis in mice after peroral administration; format: functional; conditions: po
Cavia porcellus [8] = species on record: Cavia porcellus; assay: In vitro antihistaminic activity was determined by histamine induced contraction of guinea pig ileum; format: functional; conditions: for Kb: Cavia porcellus, Ileum, read-out: pA2 (converted)
Procedure, shortened: (§4)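 Terminal ileum strips from guinea pigs (250-300 g) killed by a blow to the neck were hung in Tyrode solution at 32 °C, gassed with 95% O2/5% CO2.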

[9] = Group toxicity is the ratio of the LD50 values of isolated mice to that of grouped mice; format: organism-based; conditions: mouse, in vivo; read-out: Group toxicity
Procedure, shortened: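 Male Swiss mice (18-20 g) were dosed orally in 0.5% carboxymethylcellulose. Groups of 10 were then either crowded in small boxes (8.5 × 18 × 8.5 cm, four air holes) or kept isolated under usual housing, and mortality was read at 6 h. Ratio = LD50 isolated / LD50 grouped, from six doses spaced by ratio 2, computed by Kärber's method.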

Cavia porcellus [10] = species on record: Cavia porcellus; assay: In vitro anticholinergic activity was determined by acetylcholine induced contraction of guinea pig ileum; format: functional; conditions: read-out: pA2 (converted); procedure, shortened: as §4
Canis familiaris [11] = assay: Sympathomimetic action was evaluated from the increase of the femoral arterial blood pressure and of the cardiac uM/kg changes were <10%; format: functional, Canis lupus familiaris; procedure, shortened: as §3
Rattus norvegicus [12] = species on record: Rattus norvegicus; assay: Anorexic activity was measured as the dose required to lower by 50% the consumption of control group in rat; format: functional; procedure, shortened: as §2
Canis familiaris [13] = assay: Sympathomimetic action was evaluated from the increase of the cardiac rhythm after intravenous injection in dog; format: functional, Canis lupus familiaris; procedure, shortened: as §3
Canis familiaris [14] = assay: Sympathomimetic action was evaluated from the increase of the femoral arterial blood pressure after intravenous injection in dog; format: functional, Canis lupus familiaris; procedure, shortened: as §3

SMILES	selectivity ratio [1]	LD50 (Mus musculus [2])	ED50 (Mus musculus [3])	also measured
O=C(O)/C=C\C(=O)O.O=C(O)/C=C\C(=O)O.O=C(O)CCN1CCN(CCOC(c2ccc(F)cc2)c2ccc(F)cc2)CC1	23	1.1 mmol/kg	0.05 mmol/kg	–
CCOC(=O)CCN1CCN(CCOC(c2ccccc2)c2ccc([N+](=O)[O-])cc2)CC1.Cl (configuration not stated)	–	–	0.5 mmol/kg	LD50 (Mus musculus [4]): 3 M/kg
O=C(O)CCN1CCN(CCOCc2ccccc2)CC1	–	> 5.5 mmol/kg	0.5 mmol/kg	–
O=C(O)/C=C\C(=O)O.O=C(O)/C=C\C(=O)O.O=C(O)CCN1CCN(CCOC(c2ccccc2)c2ccc(F)cc2)CC1 (configuration not stated)	37	1.3 mmol/kg	0.04 mmol/kg	ED50 (Rattus norvegicus [5]): > 60 µmol/kg; Activity (Canis familiaris [6]): 0; ED50 (Mus musculus [7]): > 650 µmol/kg; Kb (Cavia porcellus [8]): 0.224 µM; selectivity ratio [9]: 1.7; Kb (Cavia porcellus [10]): 7.24 µM
CCOC(=O)CCN1CCN(CCOC(c2ccc(F)cc2)c2ccc(F)cc2)CC1.Cl	20	1.2 mmol/kg	0.06 mmol/kg	Activity (Canis familiaris [6]): 0; ED50 (Mus musculus [7]): ~200 µmol/kg; Kb (Cavia porcellus [8]): 0.00724 µM; selectivity ratio [9]: 0.4; Kb (Cavia porcellus [10]): 0.309 µM
O=C([O-])CN1CCN(CCOC(c2ccccc2)c2ccccc2)CC1.[Na+]	–	4.3 mmol/kg	0.5 mmol/kg	–
O=C(O)/C=C\C(=O)O.O=C(O)/C=C\C(=O)O.O=C(O)CCN1CCN(CCOC(c2ccccc2)c2ccc(Cl)cc2)CC1 (configuration not stated)	32	1.6 mmol/kg	0.05 mmol/kg	–
COc1ccc(CN(CCN(C)C)c2ccccn2)cc1 [PYRILAMINE MALEATE]	–	–	–	Kb (Cavia porcellus [8]): 0.000417 µM; Kb (Cavia porcellus [10]): 3.98 µM
O=C([O-])CCN1CCN(CCOC(c2ccccc2)c2ccccc2)CC1.[Na+]	17	3.6 mmol/kg	0.21 mmol/kg	ED50 (Mus musculus [7]): > 500 µmol/kg; Kb (Cavia porcellus [8]): 0.759 µM; selectivity ratio [9]: 0.6; Kb (Cavia porcellus [10]): 115 µM; Activity (Canis familiaris [11]): 0
CCCC(OCCN1CCN(CCC(=O)O)CC1)c1ccccc1.O=C(O)/C=C\C(=O)O.O=C(O)/C=C\C(=O)O (configuration not stated)	> 28	> 2.8 mmol/kg	0.1 mmol/kg	Kb (Cavia porcellus [8]): 3.55 µM; Kb (Cavia porcellus [10]): 1.95 µM
CCOC(=O)CCN1CCN(CCOC(c2ccccc2)c2ccccc2Cl)CC1.Cl (configuration not stated)	–	3.2 mmol/kg	0.5 mmol/kg	pA2 (Cavia porcellus [8]): 7.25
COc1cc(C(OCCN2CCN(CCC(=O)O)CC2)c2ccccc2)cc(OC)c1OC.O=C(O)/C=C\C(=O)O.O=C(O)/C=C\C(=O)O (configuration not stated)	–	2.3 mmol/kg	0.5 mmol/kg	–
Cl.N#CCCN1CCN(CCOC(c2ccccc2)c2ccccc2)CC1	7	0.7 mmol/kg	0.1 mmol/kg	–
O=C(O)/C=C\C(=O)O.O=C(O)/C=C\C(=O)O.O=C(O)CN1CCN(CCOC(c2ccccc2)c2ccc(F)cc2)CC1 (configuration not stated)	28	2.8 mmol/kg	0.1 mmol/kg	–
O=C(O)/C=C\C(=O)O.O=C(O)/C=C\C(=O)O.O=C(O)CCCN1CCN(CCOC(c2ccccc2)c2ccc(F)cc2)CC1 (configuration not stated)	34	1.9 mmol/kg	0.06 mmol/kg	–
O=C(CN1CCN(CCOC(c2ccccc2)c2ccccc2)CC1)N1CCOCC1.O=C(O)/C=C\C(=O)O.O=C(O)/C=C\C(=O)O.O=C(O)/C=C\C(=O)O	8	1.2 mmol/kg	0.15 mmol/kg	–
O=C(O)/C=C\C(=O)O.O=C(O)/C=C\C(=O)O.O=C(O)CCCCN1CCN(CCOC(c2ccccc2)c2ccc(F)cc2)CC1 (configuration not stated)	40	2.2 mmol/kg	0.05 mmol/kg	–
Cc1ccc(C(OCCN2CCN(CCC(=O)O)CC2)c2ccccc2)cc1.O=C(O)/C=C\C(=O)O.O=C(O)/C=C\C(=O)O (configuration not stated)	14	2.3 mmol/kg	0.16 mmol/kg	–
CCOC(=O)CCN1CCN(CCCOC(c2ccccc2)c2ccccc2)CC1.Cl	18	1.8 mmol/kg	0.1 mmol/kg	–
Cl.O=C(O)CCCN1CCN(CCOC(c2ccccc2)c2ccccc2)CC1	–	3.4 mmol/kg	0.17 mmol/kg	–
O=C(O)/C=C\C(=O)O.O=C(O)/C=C\C(=O)O.O=C(O)CCN1CCN(CCOC(c2ccccc2)c2cccc(C(F)(F)F)c2)CC1 (configuration not stated)	6	1.8 mmol/kg	0.3 mmol/kg	–
O=C(O)/C=C\C(=O)O.O=C(O)/C=C\C(=O)O.O=C(O)CCN1CCN(CCOC2c3ccccc3-c3ccccc32)CC1	10	2.3 mmol/kg	0.23 mmol/kg	–
COc1ccccc1C(OCCN1CCN(CCC(=O)O)CC1)c1ccccc1.O=C(O)/C=C\C(=O)O.O=C(O)/C=C\C(=O)O (configuration not stated)	–	2.2 mmol/kg	0.5 mmol/kg	–
O=C(CN1CCN(CCOC(c2ccccc2)c2ccccc2)CC1)N1CCN(Cc2ccc3c(c2)OCO3)CC1.O=C(O)/C=C\C(=O)O.O=C(O)/C=C\C(=O)O	23	0.7 mmol/kg	–	–
CC(N)Cc1ccccc1.O=S(=O)(O)O (racemic) [AMPHETAMINE SULFATE]	–	–	–	ED50 (Rattus norvegicus [12]): 13 µmol/kg; Increase (Canis familiaris [13]): 30%; Increase (Canis familiaris [14]): 50%; ED50 (Mus musculus [7]): 20 µmol/kg; Kb (Cavia porcellus [8]): 13.5 µM; selectivity ratio [9]: 5.3; Kb (Cavia porcellus [10]): > 1000 µM
Cl.NC(=O)CCN1CCN(CCOC(c2ccccc2)c2ccccc2)CC1	12	2.1 mmol/kg	0.17 mmol/kg	–
